Measured values reported in publication PMC9054024 (Science Advances, 2022).
Each block holds one molecule with its values, some of them ahead of it. Ends that are not written are not given here. * marks the point of attachment. Biotin = O=C1N[C@H]2[C@H](CS[C@H]2CCCCC(=O)*)N1

Legend:
HCT116 and Colo320 cells = experiment: Viability assay; format: cell-based, human; conditions: 48 hours; for effect of addition of cholesterol on viability: 20 μM compound ± cholesterol 20 μM; for cell viability compared to vehicle controls: 20 μM
Summary of the method: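 HCT116 and Colo320 cells were treated 48 h with the indicated agents at 20 μM, including water-soluble cholesterol, alone or combined. Viability was measured by CellTiter-Glo luminescence in triplicate and expressed relative to vehicle-treated cells.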

[1] = target: human CTNNB1 region 141-305 (short protein) (human) (UniProt P35222); experiment: ITC
HCT116 cells = experiment: Fluorescent staining of lipids and cholesterol in HCT116 cells; format: cell-based, human; conditions: treated for 24 and 48 hours
Summary of the method: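 HCT116 cells in glass-bottomed dishes treated with vehicle or 20 μM compound for 4, 8, 24 and 48 h. Fixed in 4% paraformaldehyde, stained with 2 μM BODIPY 493/503 for 15 min plus DAPI (1 μg/ml). Cholesterol stained with a filipin III kit. For localisation at 48 h, filipin was combined with anti-SERCA-ATPase (ER) or LipidSpot (lipid droplets). Imaged with a ×40 dry objective.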

[2] = test system: Wnt transcriptional activity; experiment: Dual-luciferase Wnt reporter assay in Colo320 and HCT116 cells; format: cell-based, human; conditions: 16 hours, versus vehicle
Summary of the method: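 Stable reporter cells came from lentiviral transduction: firefly luciferase under a 7XTCF promoter and Renilla luciferase under an EF1alpha promoter. 30,000 cells/well were treated 16 h with DMSO vehicle or increasing compound concentrations. Firefly and Renilla signals were read by Dual-Glo, in triplicate.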

[3] = target: T1, β-catenin complexes with E-cadherin (Homo sapiens, UniProt P35222); experiment: β-catenin Co-IP assay in DLD-1 cells; format: cell-based
T1 sequence (P35222 2-781 limits assumed): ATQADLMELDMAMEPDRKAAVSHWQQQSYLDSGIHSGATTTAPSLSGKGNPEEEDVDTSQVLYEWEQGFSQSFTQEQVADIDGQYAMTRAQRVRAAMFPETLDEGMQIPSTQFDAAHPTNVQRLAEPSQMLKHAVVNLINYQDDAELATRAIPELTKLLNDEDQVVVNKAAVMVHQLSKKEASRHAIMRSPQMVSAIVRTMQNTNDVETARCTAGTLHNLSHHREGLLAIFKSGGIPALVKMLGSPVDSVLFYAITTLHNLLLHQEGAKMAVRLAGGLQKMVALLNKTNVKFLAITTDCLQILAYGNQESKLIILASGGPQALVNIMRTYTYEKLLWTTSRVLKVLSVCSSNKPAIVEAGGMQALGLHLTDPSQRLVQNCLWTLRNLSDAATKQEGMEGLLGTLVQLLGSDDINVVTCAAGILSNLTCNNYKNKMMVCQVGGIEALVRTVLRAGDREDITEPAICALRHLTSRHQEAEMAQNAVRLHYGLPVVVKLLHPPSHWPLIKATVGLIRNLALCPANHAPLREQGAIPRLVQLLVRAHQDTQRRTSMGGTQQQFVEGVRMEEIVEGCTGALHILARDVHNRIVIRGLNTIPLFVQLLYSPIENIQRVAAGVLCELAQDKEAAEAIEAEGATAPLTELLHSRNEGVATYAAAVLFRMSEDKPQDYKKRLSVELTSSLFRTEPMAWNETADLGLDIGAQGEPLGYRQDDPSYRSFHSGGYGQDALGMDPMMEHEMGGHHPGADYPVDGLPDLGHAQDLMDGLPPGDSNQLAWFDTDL
T1 sequence (P12830 155-882 partner): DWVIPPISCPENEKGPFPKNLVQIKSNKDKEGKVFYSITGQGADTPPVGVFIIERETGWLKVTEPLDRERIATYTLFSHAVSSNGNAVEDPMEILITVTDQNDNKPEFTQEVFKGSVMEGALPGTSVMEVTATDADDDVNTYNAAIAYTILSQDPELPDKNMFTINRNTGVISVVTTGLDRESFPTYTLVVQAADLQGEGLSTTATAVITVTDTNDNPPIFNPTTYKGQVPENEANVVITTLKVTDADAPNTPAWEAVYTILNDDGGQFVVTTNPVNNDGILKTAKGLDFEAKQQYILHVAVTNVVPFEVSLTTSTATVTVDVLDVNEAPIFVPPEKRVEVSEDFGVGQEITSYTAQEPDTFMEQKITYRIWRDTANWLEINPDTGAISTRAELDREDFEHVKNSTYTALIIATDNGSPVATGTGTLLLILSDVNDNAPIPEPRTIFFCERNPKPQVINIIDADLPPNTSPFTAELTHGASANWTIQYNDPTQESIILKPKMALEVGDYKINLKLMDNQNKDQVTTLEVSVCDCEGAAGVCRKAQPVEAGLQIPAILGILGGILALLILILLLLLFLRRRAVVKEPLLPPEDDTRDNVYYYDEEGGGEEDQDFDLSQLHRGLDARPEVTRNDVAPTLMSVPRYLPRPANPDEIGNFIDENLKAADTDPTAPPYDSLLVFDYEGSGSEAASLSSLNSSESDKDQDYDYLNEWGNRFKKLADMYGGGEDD
Summary of the method: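 DLD-1 cells treated 16 h with DMSO vehicle or 1, 10 or 20 μM compound, then lysed in whole-cell lysis buffer. 800 μg extract incubated with 3.5 μg anti-β-catenin, with normal rabbit IgG as negative control. Protein G magnetic beads added for 1 h at 4°C, washed four times (150 mM NaCl) and eluted in reducing buffer. 2% input included. Immunoblotting used chemiluminescence and actin-normalised densitometry.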

[4] = test system: Wnt target genes AXIN2 and CD44; experiment: RT-qPCR of Wnt target genes in Colo320 and HCT116 cells; format: cell-based, human; conditions: 10 or 20 μM for 6, 24, and 48 hours
Summary of the method: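 Colo320 and HCT116 cells treated with DMSO vehicle or 10 or 20 μM compound for 6, 24 and 48 h. Total RNA isolated with TRIzol, reverse-transcribed, and SYBR Green qPCR run. Expression normalised to B2M and PMM1 or GAPDH by the ΔΔCT method.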

Colo320 and HCT116 cells = experiment: Proliferation assay, β-catenin–dependent cell lines; format: cell-based, human; conditions: 5, 10, or 20 μM; 24, 48, 72, and 96 hours
Summary of the method: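 Colo320, HCT116 and RKO cells were seeded in triplicate at 3000 cells/well and treated with DMSO vehicle or 5, 10 or 20 μM compound. Proliferation was measured by CellTiter-Glo 2.0 luminescence, relative to the respective baseline readings.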

β-catenin/BCL9 complexes = target: T2, β-catenin/BCL9 complexes (Homo sapiens, UniProt P35222); experiment: BCL9 Co-IP assay in Colo320 and HCT116 cells; format: cell-based; conditions: Colo320 and HCT116, 16 hours
T2 sequence (P35222 2-781 limits assumed): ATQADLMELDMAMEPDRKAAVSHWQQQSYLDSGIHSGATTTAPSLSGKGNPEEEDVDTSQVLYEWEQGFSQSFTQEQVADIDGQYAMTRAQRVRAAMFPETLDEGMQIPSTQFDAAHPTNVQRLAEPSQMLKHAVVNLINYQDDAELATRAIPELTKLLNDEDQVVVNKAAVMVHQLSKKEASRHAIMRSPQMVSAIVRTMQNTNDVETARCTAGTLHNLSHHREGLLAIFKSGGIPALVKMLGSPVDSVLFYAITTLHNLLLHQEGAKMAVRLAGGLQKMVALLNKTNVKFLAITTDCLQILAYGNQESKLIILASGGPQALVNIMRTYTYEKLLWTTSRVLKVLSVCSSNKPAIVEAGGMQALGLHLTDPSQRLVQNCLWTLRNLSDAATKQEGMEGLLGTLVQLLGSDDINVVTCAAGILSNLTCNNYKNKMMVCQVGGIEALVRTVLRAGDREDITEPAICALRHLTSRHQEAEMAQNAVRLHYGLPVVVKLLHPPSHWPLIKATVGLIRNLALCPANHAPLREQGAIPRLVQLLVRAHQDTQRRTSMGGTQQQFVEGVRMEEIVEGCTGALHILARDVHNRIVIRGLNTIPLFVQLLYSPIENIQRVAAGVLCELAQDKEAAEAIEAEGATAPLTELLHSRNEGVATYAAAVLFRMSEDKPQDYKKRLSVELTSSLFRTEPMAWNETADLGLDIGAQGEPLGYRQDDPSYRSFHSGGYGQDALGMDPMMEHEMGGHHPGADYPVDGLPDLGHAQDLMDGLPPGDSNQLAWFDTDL
Summary of the method: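 Colo320 and HCT116 cells (with 4T1) were treated for 16 h with DMSO vehicle or 1, 10 or 20 μM compound. Nuclei were isolated and digested with hypotonic and digestion buffers, and nuclear protein was quantified by Bradford. 800 μg nuclear extract was immunoprecipitated overnight at 4°C with 3.5 μg anti-BCL9, with normal rabbit IgG as negative control, then immunoblotted.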

AXIN2, CD44, PARP, ABC = experiment: Immunoblots of β-catenin–dependent cell lines Colo320 and HCT116; format: cell-based, human; conditions: Colo320 and HCT116, 24 and 48 hours
Summary of the method: (§1)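 HCT116 (McCoy's), Colo320 (RPMI 1640) and RKO (DMEM) were grown with 10% FBS at 37°C, 5% CO2, with DMSO as vehicle. Membranes were probed overnight at 4°C with primary antibodies in blocking buffer, then HRP secondary, and detected by chemiluminescence. Densitometry was normalized to actin.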

AXIN2, CD44, PARP = experiment: Immunoblots of β-catenin–independent cell line RKO; format: cell-based, human; conditions: RKO cells
Summary of the method: as §1

[5] = target: T3, full-length recombinant β-catenin (1 to 781 amino acids, 88 kDa) (human, UniProt P35222 1-781); experiment: AlphaScreen or HTRF
T3 sequence: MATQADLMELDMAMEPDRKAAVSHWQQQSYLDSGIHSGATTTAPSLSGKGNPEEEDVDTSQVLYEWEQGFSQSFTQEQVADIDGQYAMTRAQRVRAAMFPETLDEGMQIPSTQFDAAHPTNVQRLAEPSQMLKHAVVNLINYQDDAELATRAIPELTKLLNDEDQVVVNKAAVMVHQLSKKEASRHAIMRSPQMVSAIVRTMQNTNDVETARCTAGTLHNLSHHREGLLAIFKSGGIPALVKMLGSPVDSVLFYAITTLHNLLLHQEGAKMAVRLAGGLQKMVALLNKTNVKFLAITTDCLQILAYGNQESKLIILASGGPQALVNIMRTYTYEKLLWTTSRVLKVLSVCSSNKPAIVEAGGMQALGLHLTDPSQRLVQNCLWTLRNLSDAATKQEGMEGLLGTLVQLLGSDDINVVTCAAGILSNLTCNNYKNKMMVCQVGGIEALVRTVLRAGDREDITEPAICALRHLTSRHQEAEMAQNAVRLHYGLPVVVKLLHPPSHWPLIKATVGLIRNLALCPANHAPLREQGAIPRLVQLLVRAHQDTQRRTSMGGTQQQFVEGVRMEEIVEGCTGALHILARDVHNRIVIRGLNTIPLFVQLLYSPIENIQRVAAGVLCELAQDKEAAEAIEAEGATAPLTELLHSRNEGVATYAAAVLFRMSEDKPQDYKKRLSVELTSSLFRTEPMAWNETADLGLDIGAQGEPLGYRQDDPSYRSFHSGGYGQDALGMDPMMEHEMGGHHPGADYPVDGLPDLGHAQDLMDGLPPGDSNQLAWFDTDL

Molecule: CC(C)c1cc(C(C)C)c(CC(=O)NS(=O)(=O)Oc2c(C(C)C)cccc2C(C)C)c(C(C)C)c1 [avasimibe]
- effect of addition of cholesterol on viability (HCT116 and Colo320 cells): did not affect the viability
- cell viability compared to vehicle controls (HCT116 and Colo320 cells): significantly reduced cell viability

Molecule: nonbiotinylated BCL9-HD2 peptide
- Kd [1]: 2740 nM

Molecule: CCN(CC)CCO[C@H]1CC[C@@]2(C)C(=CC[C@@H]3[C@@H]2CC[C@]2(C)C(=O)CC[C@@H]32)C1.Cl [U-18666A]
- intracellular lipids (BODIPY) (HCT116 cells): substantial intracellular lipid accumulation

Molecule: O=C1[C@H](Cc2ccc(O)cc2)N2C(=O)CCN(C(=O)NCc3ccccc3)[C@H]2CN1Cc1cccc2ccccc12 [ICG-001, reference compound]
- cell viability compared to vehicle controls (HCT116 and Colo320 cells): significantly reduced cell viability
- inhibition of Wnt signaling (firefly/renilla luciferase ratio) [2]: significantly inhibited Wnt signaling

Molecule: CC[C@H](C)C(=O)O[C@H]1C[C@@H](C)C=C2C=C[C@H](C)[C@H](CC[C@@H]3C[C@@H](O)CC(=O)O3)[C@H]21 [lovastatin]
- effect of addition of cholesterol on viability (HCT116 and Colo320 cells): did not affect the viability
- cell viability compared to vehicle controls (HCT116 and Colo320 cells): significantly reduced cell viability

Molecule: Biotin-LSQEQLEHRERSLQTLRDIQRM [N-terminal biotinylated BCL9-HD2 peptide]
- binding result [5]: binds

The next lines start with results.

- concentration inhibiting β-catenin/BCL9 complexes in Co-IP (β-catenin/BCL9 complexes): 1 µM
- PARP cleavage (AXIN2, CD44, PARP): minor PARP cleavage at 10 and 20 μM
Molecule: O=C(Nc1ccccc1Oc1nc2ccccc2n2cnnc12)c1cccs1 [C-2]
- disruption of β-catenin complexes with E-cadherin [3]: Neither compound disrupted the ability of β-catenin to form complexes with E-cadherin
- expression of AXIN2 and CD44 mRNAs [4]: significantly inhibited the expression of AXIN2 and CD44 mRNAs
- proliferation (Colo320 and HCT116 cells): significantly reduced the proliferation
- inhibition of Wnt signaling (firefly/renilla luciferase ratio) [2]: significantly inhibited Wnt signaling
- PARP cleavage (AXIN2, CD44, PARP, ABC): increased the cleavage of poly(adenosine diphosphate–ribose) polymerase (PARP)
- abundance of active β-catenin (ABC) (AXIN2, CD44, PARP, ABC): decreased abundance of “active” dephosphorylated β-catenin
- protein expression of AXIN2 and CD44 (AXIN2, CD44, PARP, ABC): significantly decreased the protein expression of AXIN2 and CD44
- expression of AXIN2 or CD44 protein (AXIN2, CD44, PARP): did not affect their expression of AXIN2 or CD44 protein

- concentration inhibiting β-catenin/BCL9 complexes in Co-IP (β-catenin/BCL9 complexes): 20 µM
Molecule: COc1ccc(C)cc1CN1CCC(c2cc3ncccc3cn2)CC1 [C-3]
